For experiment [1], the system named is Serine/threonine-protein kinase D1 (Homo sapiens), Q15139 [UNDEFINED MUTATION]. Put plainly: Inhibition of recombinant full-length human PKCmu R135A mutant assessed as residual activity at 10 uM using KKLNRTLSVA as substrate incubated for 40 mins in presence of [gamma33P]ATP by scintillation counting based radiometry assay relative to control.
The target of experiment [2] is Serine/threonine-protein kinase ULK2 (Homo sapiens) (UniProt Q8IYT8). Kind of experiment: Inhibition of recombinant human ULK2 (1 to 306 residues) assessed as residual activity at 10 uM using casein as substrate incubated for 40 mins in presence of [gamma33P]ATP by scintillation counting based radiometry assay relative to control.
Serine/threonine-protein kinase ULK2 (Homo sapiens), sequence (Q8IYT8 whole entry, the tested form may be a part): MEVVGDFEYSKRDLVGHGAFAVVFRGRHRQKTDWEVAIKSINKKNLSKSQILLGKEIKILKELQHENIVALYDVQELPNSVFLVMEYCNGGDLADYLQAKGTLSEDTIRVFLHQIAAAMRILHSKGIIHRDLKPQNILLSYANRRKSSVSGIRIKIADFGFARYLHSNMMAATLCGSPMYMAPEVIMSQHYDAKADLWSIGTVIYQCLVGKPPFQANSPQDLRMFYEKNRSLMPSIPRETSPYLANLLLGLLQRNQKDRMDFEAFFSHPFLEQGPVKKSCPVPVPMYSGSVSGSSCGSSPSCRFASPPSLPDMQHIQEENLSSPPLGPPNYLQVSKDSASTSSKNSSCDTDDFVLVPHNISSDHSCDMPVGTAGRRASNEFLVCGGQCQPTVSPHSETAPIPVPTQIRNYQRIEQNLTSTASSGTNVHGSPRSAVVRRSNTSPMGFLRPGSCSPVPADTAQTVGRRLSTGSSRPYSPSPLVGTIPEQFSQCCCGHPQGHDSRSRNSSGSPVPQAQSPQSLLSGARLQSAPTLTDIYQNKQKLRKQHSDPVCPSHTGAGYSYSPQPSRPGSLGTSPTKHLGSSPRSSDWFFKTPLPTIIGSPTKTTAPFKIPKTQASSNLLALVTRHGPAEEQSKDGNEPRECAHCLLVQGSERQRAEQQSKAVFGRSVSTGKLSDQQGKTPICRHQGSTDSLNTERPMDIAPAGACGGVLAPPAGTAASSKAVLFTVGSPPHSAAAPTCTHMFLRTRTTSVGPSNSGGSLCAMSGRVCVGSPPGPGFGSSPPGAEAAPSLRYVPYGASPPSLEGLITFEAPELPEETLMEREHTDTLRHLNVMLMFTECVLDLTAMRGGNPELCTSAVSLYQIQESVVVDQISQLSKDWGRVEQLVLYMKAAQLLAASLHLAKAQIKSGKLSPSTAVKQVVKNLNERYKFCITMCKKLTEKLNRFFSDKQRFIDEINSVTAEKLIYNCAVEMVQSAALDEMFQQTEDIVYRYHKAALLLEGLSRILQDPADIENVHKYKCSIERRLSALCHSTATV
Experiment [3] deals with Serine/threonine-protein kinase WNK1 (Homo sapiens) (UniProt Q9H4A3). Kind of experiment: Inhibition of recombinant human WNK1 (1 to 491 residues) assessed as residual activity at 10 uM using myelin basic protein as substrate incubated for 40 mins in presence of [gamma33P]ATP by scintillation counting based radiometry assay relative to control.
Experiment [4] has as its target Transient receptor potential cation channel subfamily M member 7 (Homo sapiens) (UniProt Q96QT4). Kind of experiment: Inhibition of recombinant human CHAK1 (1180 to end residues) assessed as residual activity at 10 uM using myelin basic protein as substrate incubated for 40 mins in presence of [gamma-33ATP] by scintillation counting based radiometry assay relative to control.

For experiment [5], the target named is Serine-protein kinase ATM (Homo sapiens) (UniProt Q13315). Put plainly: Inhibition of recombinant full-length human ATM assessed as residual activity at 10 uM using GST-cMyc-p53 as substrate measured after 40 mins by ELISA relative to control. (In general: ELISA stands for enzyme-linked immunosorbent assay.)
Serine-protein kinase ATM (Homo sapiens), sequence (Q13315 whole entry): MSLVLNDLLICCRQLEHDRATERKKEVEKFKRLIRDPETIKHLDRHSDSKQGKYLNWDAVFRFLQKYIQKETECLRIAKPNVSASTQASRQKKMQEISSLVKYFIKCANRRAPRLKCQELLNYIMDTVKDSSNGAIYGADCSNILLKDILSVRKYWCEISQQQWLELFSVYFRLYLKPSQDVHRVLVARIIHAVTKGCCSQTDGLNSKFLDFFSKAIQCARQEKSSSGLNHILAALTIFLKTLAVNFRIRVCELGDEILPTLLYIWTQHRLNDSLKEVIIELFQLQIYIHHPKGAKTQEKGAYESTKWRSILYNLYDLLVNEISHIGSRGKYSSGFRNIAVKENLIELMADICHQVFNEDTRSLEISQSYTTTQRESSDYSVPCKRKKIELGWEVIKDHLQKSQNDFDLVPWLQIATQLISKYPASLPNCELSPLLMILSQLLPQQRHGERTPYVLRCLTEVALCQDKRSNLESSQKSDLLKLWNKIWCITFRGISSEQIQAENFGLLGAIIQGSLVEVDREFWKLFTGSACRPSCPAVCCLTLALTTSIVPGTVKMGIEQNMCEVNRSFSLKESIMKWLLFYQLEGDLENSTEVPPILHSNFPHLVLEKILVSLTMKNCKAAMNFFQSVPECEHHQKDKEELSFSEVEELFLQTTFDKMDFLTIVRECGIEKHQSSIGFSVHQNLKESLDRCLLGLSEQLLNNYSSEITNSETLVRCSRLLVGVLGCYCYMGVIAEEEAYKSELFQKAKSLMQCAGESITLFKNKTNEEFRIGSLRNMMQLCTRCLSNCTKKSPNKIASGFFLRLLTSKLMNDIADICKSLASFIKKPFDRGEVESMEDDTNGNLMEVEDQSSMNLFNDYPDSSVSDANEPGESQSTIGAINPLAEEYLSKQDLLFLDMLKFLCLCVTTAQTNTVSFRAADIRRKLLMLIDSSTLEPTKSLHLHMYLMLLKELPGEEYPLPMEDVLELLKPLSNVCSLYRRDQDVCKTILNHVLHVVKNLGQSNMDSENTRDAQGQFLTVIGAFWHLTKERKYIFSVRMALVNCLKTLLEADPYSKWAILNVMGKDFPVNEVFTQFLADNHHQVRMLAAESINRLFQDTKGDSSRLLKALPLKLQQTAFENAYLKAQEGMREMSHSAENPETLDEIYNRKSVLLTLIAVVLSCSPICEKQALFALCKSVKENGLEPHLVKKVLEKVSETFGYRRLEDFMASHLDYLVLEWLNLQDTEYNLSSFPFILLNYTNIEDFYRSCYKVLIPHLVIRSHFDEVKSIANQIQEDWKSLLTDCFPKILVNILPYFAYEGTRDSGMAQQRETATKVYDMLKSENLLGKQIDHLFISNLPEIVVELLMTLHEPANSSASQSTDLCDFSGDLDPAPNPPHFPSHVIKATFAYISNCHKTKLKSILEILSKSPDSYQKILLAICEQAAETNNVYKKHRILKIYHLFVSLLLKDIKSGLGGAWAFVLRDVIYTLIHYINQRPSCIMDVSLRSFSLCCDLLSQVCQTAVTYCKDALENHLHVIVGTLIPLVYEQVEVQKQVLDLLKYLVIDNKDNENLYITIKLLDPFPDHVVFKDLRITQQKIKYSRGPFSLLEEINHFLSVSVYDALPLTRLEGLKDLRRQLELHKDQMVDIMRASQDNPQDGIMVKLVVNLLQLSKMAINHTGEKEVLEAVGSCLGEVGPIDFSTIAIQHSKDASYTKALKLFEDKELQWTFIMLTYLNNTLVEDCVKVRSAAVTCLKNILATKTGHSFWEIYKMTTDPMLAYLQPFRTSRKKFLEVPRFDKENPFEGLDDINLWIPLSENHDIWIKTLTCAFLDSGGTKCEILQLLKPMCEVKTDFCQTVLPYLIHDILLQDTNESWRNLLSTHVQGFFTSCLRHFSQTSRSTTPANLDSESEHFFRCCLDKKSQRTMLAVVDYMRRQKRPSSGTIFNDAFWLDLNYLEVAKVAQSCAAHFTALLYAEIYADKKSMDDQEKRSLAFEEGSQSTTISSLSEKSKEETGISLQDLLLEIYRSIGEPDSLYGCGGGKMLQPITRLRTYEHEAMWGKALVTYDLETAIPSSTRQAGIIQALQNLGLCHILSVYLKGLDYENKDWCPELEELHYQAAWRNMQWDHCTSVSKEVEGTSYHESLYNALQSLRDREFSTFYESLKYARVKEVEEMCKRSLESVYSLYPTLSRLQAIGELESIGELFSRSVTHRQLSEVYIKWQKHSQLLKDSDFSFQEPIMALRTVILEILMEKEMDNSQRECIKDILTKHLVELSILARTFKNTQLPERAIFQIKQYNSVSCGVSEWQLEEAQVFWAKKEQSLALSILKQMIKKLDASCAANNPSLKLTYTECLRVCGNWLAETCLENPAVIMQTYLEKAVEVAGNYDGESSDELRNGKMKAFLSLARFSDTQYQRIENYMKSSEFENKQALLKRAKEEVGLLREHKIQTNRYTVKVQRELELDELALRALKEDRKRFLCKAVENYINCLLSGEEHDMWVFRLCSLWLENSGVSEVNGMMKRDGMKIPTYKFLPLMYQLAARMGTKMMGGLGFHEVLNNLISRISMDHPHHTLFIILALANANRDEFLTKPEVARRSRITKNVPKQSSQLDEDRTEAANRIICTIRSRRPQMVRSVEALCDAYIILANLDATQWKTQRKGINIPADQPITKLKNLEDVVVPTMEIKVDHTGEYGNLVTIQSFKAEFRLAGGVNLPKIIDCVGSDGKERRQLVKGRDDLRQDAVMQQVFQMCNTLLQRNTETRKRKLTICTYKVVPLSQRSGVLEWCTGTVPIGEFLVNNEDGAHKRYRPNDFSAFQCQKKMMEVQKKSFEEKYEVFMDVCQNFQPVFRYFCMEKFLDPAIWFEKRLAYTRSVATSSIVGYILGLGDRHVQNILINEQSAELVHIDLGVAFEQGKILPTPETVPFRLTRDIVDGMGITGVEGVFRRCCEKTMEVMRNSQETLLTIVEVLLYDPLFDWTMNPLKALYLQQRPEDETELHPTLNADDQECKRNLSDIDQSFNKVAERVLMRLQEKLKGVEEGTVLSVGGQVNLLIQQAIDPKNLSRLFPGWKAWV
In experiment [6] the target is Cyclin-dependent kinase 1/cyclin B1 (Homo sapiens) (UniProt P06493+P14635). Kind of experiment: Inhibition of recombinant full length human CDK1/CyclinB assessed as residual activity at 10 uM using Histone H1 as substrate incubated for 40 mins in presence of [gamma-33ATP] by scintillation counting based radiometry assay relative to control. In kind it is protein-complex assay.

The target in experiment [7] is Myosin light chain kinase, smooth muscle (Homo sapiens) (UniProt Q15746). Kind of experiment: Inhibition of recombinant human MLCK (1425 to 1771 residues) assessed as residual activity at 10 uM using […] incubated for 40 mins in presence of [gamma-33ATP by scintillation counting based radiometry assay relative to control.
Experiment [8] deals with Serine/threonine-protein kinase LATS1 (Homo sapiens, UniProt O95835). Kind of experiment: Binding affinity to recombinant human LATS1 (Q678 to V1130 residues) expressed in bacterial expression system assessed as dissociation constant by Kinomescan method. An outline of the steps:
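KINOMEscan competition binding assay. Kinase bound at each concentration of test compound was quantified by qPCR and plotted against log10 compound concentration to derive Kd.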

Experiment [9] has as its target SRSF protein kinase 2 (Homo sapiens) (UniProt P78362). Kind of experiment: Inhibition of recombinant human SRPK2 (46 to end residues) assessed as residual activity at 10 uM using RSRSRSRSRSRSRSR as substrate incubated for 40 mins in presence of [gamma33P]ATP by scintillation counting based radiometry assay relative to control.
In experiment [10] the target is Serine/threonine-protein kinase/endoribonuclease IRE1 (Homo sapiens) (UniProt O75460). Put plainly: Inhibition of human IRE1 (465 to end residues) assessed as residual activity at 10 uM using myelin basic protein as substrate after 40 mins by [gamma-33ATP] radiometric assay relative to control.
Experiment [11] concerns the target Fibroblast growth factor receptor 1 (Homo sapiens) (UniProt P11362). Put plainly: Inhibition of recombinant human FGFR1 (456 to 765 residues) assessed as residual activity at 10 uM using KKKSPGEYVNIEF as substrate at 40 mins in presence of [gamma-33ATP] by scintillation counting based radiometry assay relative to control.
Experiment [12] has as its system TGF-beta receptor type-1 (Homo sapiens), P36897 [T204D]. Put plainly: Inhibition of recombinant human TGFBR1 T204D mutant (200 to end residues) assessed as residual activity at 10 uM using casein as substrate incubated for 40 mins in presence of [gamma33P]ATP by scintillation counting based radiometry assay relative to control.
Experiment [13] has as its target Serine/threonine-protein kinase VRK2 (Homo sapiens) (UniProt Q86Y07). Put plainly: Inhibition of recombinant human VRK2 (1 to 336 residues) assessed as residual activity at 10 uM using casein as substrate incubated for 40 mins in presence of [gamma33P]ATP by scintillation counting based radiometry assay relative to control.
In experiment [14] the target is Serine/threonine-protein kinase WNK2 (Homo sapiens) (UniProt Q9Y3S1). Put plainly: Inhibition of recombinant human WNK2 (166 to 489 residues) assessed as residual activity at 10 uM using myelin basic protein as substrate incubated for 40 mins in presence of [gamma33P]ATP by scintillation counting based radiometry assay relative to control.
Experiment [15] deals with Tyrosine-protein kinase JAK1 (Homo sapiens) (UniProt P23458). Put plainly: Inhibition of human JAK1 (866 to end residues) assessed as residual activity at 10 uM using GEEPLYWSFPAKKK as substrate after 40 mins by [gamma-33ATP] radiometric assay relative to control.
The test system of experiment [16] is Hepatocyte growth factor receptor (Homo sapiens), P08581 [D1228N]. Put plainly: Inhibition of recombinant human MET A1209G/V1290L/D1246N mutant (974 to end residues) assessed as residual activity at 10 uM using KKKGQEEEYVFIE as substrate incubated for 40 mins in presence of [gamma-33ATP by scintillation counting based radiometry assay relative to control.
Experiment [17] deals with Beta-adrenergic receptor kinase 1 (Homo sapiens) (UniProt P25098). Put plainly: Inhibition of recombinant full length human GRK2 assessed as residual activity at 10 uM using casein as substrate at 40 mins in presence of [gamma-33ATP] by scintillation counting based radiometry assay relative to control.
The target in experiment [18] is Death-associated protein kinase 2 (Homo sapiens) (UniProt Q9UIK4). Kind of experiment: Inhibition of recombinant full length human DAPK2 assessed as residual activity at 10 uM Calmodulin as substrate incubated 40 mins in presence of [gamma-33ATP] by scintillation counting based radiometry assay relative to control.
For experiment [19], the target named is cAMP-dependent protein kinase catalytic subunit PRKX (Homo sapiens) (UniProt P51817). Kind of experiment: Inhibition of recombinant human full length PrKX assessed as residual activity at 10 uM using RRRLSFAEPG as substrate incubated for 40 mins in presence of [gamma33P]ATP by scintillation counting based radiometry assay relative to control.
The target in experiment [20] is Calcium/calmodulin-dependent protein kinase kinase 1 (Homo sapiens) (UniProt Q8N5S9). Kind of experiment: Inhibition of recombinant full length human CaMKK1 assessed as residual activity at 10 uM using […] incubated for 40 mins in presence of [gamma-33ATP] by scintillation counting based radiometry assay relative to control.
Experiment [21] concerns the target Serine/threonine-protein kinase 4 (Homo sapiens) (UniProt Q13043). Kind of experiment: Inhibition of recombinant full-length human MST1 assessed as residual activity at 10 uM using KKSRGDYMTMQIG as substrate measured after 40 mins in presence of [gamma33P]ATP by scintillation counting based radiometry assay relative to control. Summed up:
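Outsourced kinase profiling of MST1 by a commercial service (Eurofins); activity reported as mean ± SEM of 2 replicates.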

Fibroblast growth factor receptor 1 (Homo sapiens), sequence (P11362 22-822 limits assumed): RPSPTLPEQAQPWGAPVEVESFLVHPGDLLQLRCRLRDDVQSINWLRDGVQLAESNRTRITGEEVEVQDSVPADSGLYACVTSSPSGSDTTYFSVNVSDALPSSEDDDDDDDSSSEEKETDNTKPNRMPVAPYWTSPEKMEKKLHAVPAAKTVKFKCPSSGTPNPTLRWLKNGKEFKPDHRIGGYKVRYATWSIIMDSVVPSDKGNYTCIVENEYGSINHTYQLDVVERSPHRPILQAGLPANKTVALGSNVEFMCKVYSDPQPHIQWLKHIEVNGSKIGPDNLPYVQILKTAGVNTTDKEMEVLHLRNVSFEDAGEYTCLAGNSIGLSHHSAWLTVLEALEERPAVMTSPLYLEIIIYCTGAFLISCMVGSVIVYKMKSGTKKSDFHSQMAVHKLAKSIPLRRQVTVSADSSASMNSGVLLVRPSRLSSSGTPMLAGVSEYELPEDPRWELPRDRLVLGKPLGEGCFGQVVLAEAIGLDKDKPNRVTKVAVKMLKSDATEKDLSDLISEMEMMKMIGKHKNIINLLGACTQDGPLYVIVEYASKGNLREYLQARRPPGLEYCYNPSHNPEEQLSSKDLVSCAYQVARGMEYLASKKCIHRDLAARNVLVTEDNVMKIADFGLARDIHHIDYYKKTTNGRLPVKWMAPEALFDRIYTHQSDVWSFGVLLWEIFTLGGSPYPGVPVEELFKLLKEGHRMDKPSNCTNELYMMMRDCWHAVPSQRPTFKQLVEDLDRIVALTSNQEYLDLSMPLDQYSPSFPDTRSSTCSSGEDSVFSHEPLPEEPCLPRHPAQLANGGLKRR

A word on the Kd: it is the equilibrium constant for the complex coming apart. Take `C[C@@H](c1ccccc1)n1nnc2cnc3ccc(-c4cnc5[nH]ccc5c4)cc3c21`: the Activity came to 93% in experiment [1]; 98% in experiment [2]; 86% in [3]; 66% in experiment [4]; 0% in experiment [5]; 63% in [6]. For the same compound, the Activity was found to be 61% in experiment [7]; 26% in experiment [9]; 86% in experiment [10]; 34% in [11]; 97% in [12]; 80% in experiment [13]. In addition, the Activity in [14] is 85%; in experiment [15], 47%; in [16] it was 55%; in experiment [17], 92%; in experiment [18], 89%; in [19], 97%. Besides, the Activity in [20] was 67%; in [21] it was 73%. Also, the Kd in [8] was greater than 10 µM.

The record behind these values is ChEMBL document CHEMBL4334471, “Discovery of 1,8-disubstituted-[1,2,3]triazolo[4,5-c]quinoline derivatives as a new class of Hippo signaling pathway inhibitors” (Bioorg Med Chem Lett, 2019).
